Reference: ChEMBL document CHEMBL1121721 (J Med Chem, 1981)

Tests used:
Mu-type opioid receptor = Mu-type opioid receptor (Cavia porcellus, UniProt P97266); assay: Inhibitory potency against Opioid receptor mu 1 in longitudinal muscle preparation of guinea pig ileum; type: tissue-based
Outline: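 Guinea pig ileum was electrically stimulated to contract, and inhibition was measured at six concentrations per compound, with six to eight assays each. Methionine-enkephalin served as the internal standard in every assay. IC50 was obtained by regression analysis.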

[1] = Ratio of IC50 evaluated in GPI to MVD; type: functional
Outline: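 IC50 values were determined on electrically stimulated guinea pig ileum and on mouse vas deferens. Each used six concentrations with six to eight assays each, methionine-enkephalin as internal standard, and regression analysis. The ratio is GPI IC50 over MVD IC50.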

Mus musculus [2] = species: Mus musculus; assay: Relative potency of compound verses morphine for analgesic activity in mice; type: functional
Mus musculus [3] = assay: Analgesic activity of compound (1.98 nM) in mice after icv administration; type: functional
Outline: (§1)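 Swiss mice (20–22 g) got icv injections of compound freshly dissolved in saline, in a constant 5 μL. Hind-paw lick latency on a 65 ± 1 °C hot plate was read 15 min after injection. Animals with control latency above 9 s were rejected. Values are mean ± SEM, with n per group.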

[4] = biological target: Delta-type opioid receptor (Mus musculus, UniProt P32300); assay: Inhibitory potency against delta Opioid receptor delta 1 in longitudinal muscle preparation of mouse vas deferens
Chain of Delta-type opioid receptor (P32300 whole entry): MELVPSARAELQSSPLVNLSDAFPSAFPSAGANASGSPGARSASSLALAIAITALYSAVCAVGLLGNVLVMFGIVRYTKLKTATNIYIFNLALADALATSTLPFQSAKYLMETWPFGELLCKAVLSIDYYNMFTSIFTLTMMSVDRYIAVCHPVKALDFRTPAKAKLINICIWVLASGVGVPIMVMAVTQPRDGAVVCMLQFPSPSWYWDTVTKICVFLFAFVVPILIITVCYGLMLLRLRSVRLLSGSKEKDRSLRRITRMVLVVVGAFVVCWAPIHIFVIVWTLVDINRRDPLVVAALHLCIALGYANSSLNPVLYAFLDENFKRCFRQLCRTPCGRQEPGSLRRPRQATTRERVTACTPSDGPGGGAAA

Mus musculus [5] = assay: Analgesic activity of compound (1.46+naloxone) in mice after icv administration; type: functional
Outline: (§2)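 Swiss mice (20–22 g) got naloxone 1 mg/kg sc or diprenorphine 0.5 mg/kg sc 15 min before icv compound, given in saline in a constant 5 μL. Hind-paw lick latency on a 65 ± 1 °C hot plate was read 15 min after icv injection. Mice with control latency over 9 s were excluded. Values are mean ± SEM, with n.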

Mus musculus [6] = assay: Analgesic activity of compound (1.46 nM) in mice after icv administration; type: functional; outline: as §1
Mus musculus [7] = assay: Analgesic activity of compound (1.46+diprenorphine) in mice after icv administration; type: functional; outline: as §2
Mus musculus [8] = assay: Analgesic activity of compound (2.66 nM) in mice after icv administration; type: functional; outline: as §1
Mus musculus [9] = assay: Analgesic activity of compound (1.45 nM) in mice after icv administration; type: functional; outline: as §1
Mus musculus [10] = assay: Analgesic activity of compound (1.48 nM) in mice after icv administration; type: functional; outline: as §1

Chain of Mu-type opioid receptor (P97266 whole entry): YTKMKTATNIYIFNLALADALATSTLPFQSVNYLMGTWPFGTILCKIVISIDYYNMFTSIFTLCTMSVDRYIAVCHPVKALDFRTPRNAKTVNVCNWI

| Compound | IC50 (Mu-type opioid receptor) | Ratio [1] | Relative potency (Mus musculus [2]) | IC50 [4] | other results |
| --- | --- | --- | --- | --- | --- |
| CSCC[C@H](NC(=O)[C@H](Cc1ccccc1)NC(=O)CNC(=O)CNC(=O)[C@@H](N)Cc1ccc(O)cc1)C(=O)O | 200 nM | – | – | – | – |
| CC(C)CC(C)NC(=O)CNC(=O)[C@H](C)NC(=O)[C@@H](N)Cc1ccc(O)cc1 (stereo not given in full) | 182 nM | 0.15 | 1 | 1220 nM | Hind-paw lick latency time (Mus musculus [3]): 25 s |
| CC(C)C[C@H](NC(=O)[C@H](Cc1ccccc1)NC(=O)CNC(=O)[C@H](CO)NC(=O)[C@@H](N)Cc1ccc(O)cc1)C(=O)N[C@H](C(=O)O)[C@@H](C)O | 360 nM | – | – | – | Hind-paw lick latency time (Mus musculus [5]): 10.5 s; Hind-paw lick latency time (Mus musculus [6]): 32.6 s; Hind-paw lick latency time (Mus musculus [7]): 6.6 s |
| C[C@H](NC(=O)[C@@H](N)Cc1ccc(O)cc1)C(=O)NCC(=O)N(C)[C@@H](Cc1ccccc1)C(=O)N[C@@H](CC[S+](C)[O-])C(=O)O (stereo not given in full) | 7.2 nM | 0.46 | >100 | 15.7 nM | – |
| CC(C)C[C@@H](NC(=O)[C@H](Cc1ccccc1)NC(=O)CNC(=O)[C@@H](C)NC(=O)[C@@H](N)Cc1ccc(O)cc1)C(=O)O [DADLE] | 47.8 nM | – | – | – | – |
| CN1CC[C@]23c4c5ccc(O)c4O[C@H]2[C@@H](O)C=C[C@H]3[C@H]1C5 [MORPHINE] | – | – | – | – | Hind-paw lick latency time (Mus musculus [8]): 25.2 s |
| H-YAGFMT-OH | 240 nM | 220 | 2 | 1.09 nM | Hind-paw lick latency time (Mus musculus [9]): 29.3 s |
| H-YGGFMT-OH | 380 nM | 62 | >0.1 | 6.1 nM | Hind-paw lick latency time (Mus musculus [10]): 6.5 s |
| H-YMGFP-NH2 | 21.9 nM | 0.95 | 25 | 23.1 nM | – |
